# Assay results: ChEMBL document CHEMBL1155940, “Synthesis and preliminary pharmacological evaluation of novel derivatives of L-beta-threo-benzylaspartate as inhibitors of the neuronal glutamate transporter EAAT3” (Bioorg Med Chem, 2008)
# Assays:
# [1] = target: T1, Excitatory amino acid transporter 3 (Homo sapiens) (UniProt P43005); experiment: Residual [3H]D-aspartate uptake at human EAAT3 expressed in mouse C17.2 cells at 100 uM relative to control
# T1 sequence (whole entry): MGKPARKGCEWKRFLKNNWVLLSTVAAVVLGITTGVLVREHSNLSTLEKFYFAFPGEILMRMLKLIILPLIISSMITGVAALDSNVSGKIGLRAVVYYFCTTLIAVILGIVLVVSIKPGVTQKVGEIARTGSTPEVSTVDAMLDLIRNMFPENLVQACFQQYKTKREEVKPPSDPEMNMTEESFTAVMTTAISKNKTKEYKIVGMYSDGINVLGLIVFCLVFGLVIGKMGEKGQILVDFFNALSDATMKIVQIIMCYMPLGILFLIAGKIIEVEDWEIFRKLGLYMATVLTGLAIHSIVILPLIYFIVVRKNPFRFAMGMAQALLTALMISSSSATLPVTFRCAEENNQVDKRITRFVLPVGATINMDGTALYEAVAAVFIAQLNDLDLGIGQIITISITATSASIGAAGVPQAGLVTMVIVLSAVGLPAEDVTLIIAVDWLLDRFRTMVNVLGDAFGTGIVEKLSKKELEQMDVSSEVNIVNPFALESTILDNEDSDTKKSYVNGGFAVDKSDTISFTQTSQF
# Homo sapiens [2] = species on record: Homo sapiens; experiment: Selectivity for human EAAT3 over human EAAT2 expressed in mouse C17.2 cells; assay type: cell-based
# Homo sapiens [3] = species on record: Homo sapiens; experiment: Selectivity for human EAAT3 over human EAAT1 expressed in mouse C17.2 cells; assay type: cell-based
# [4] = target: T2, Excitatory amino acid transporter 3 (Homo sapiens, UniProt P43005); experiment: Displacement of [3H]D-aspartate from human EAAT3 expressed in mouse C17.2 cells; assay type: cell-based
# T2 sequence (P43005 whole entry): T1 sequence (whole entry)
# How it was run: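 C17.2 neuroprogenitor cells (passages 10–20) seeded at 5 × 10^4/well, transiently transfected with human EAAT3 plasmid 24 h after plating, assayed 24 h later. Cells preincubated 5 min at 37°C in HEPES-buffered saline, pH 7.4, then given 1 µM 3H-D-aspartate with varying inhibitor concentrations. Rinsed with ice-cold buffer after uptake and read by scintillation counting. Corrected for 4°C background. IC50 from a one-site fit, ±SEM.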
residual activity [1] [%],Structure (SMILES),further results
0,N[C@H](C(=O)O)C(Cc1cccc(F)c1)C(=O)O (stereo not given in full),
86,N[C@H](C(=O)O)C(Cc1c(Cl)cccc1Cl)C(=O)O (stereo not given in full),
8,N[C@H](C(=O)O)C(Cc1cccc(Br)c1)C(=O)O (mixture of isomers),
4,N[C@H](C(=O)O)C(Cc1ccccc1)C(=O)O (stereo not given in full),
1,N[C@H](C(=O)O)[C@H](Cc1ccccc1)C(=O)O,fold change (FC) (Homo sapiens [2]): 10; fold change (FC) (Homo sapiens [3]): 10
36,Cc1cc(C)cc(CC(C(=O)O)[C@H](N)C(=O)O)c1 (mixture of isomers),
,N[C@H](C(=O)O)[C@@H](Cc1cccc(F)c1)C(=O)O,IC50 [4]: 21.1 µM
65,N[C@H](C(=O)O)C(Cc1ccc([N+](=O)[O-])cc1)C(=O)O (stereo not given in full),
33,Cc1cccc(CC(C(=O)O)[C@H](N)C(=O)O)c1 (mixture of isomers),
68,N[C@H](C(=O)O)C(Cc1ccc2ccccc2c1)C(=O)O (stereo not given in full),
7,N[C@H](C(=O)O)C(Cc1ccc(F)cc1)C(=O)O (mixture of isomers),
,N[C@H](C(=O)O)[C@H](Cc1cccc(F)c1)C(=O)O,IC50 [4]: 2.46 µM
29,N[C@H](C(=O)O)C(Cc1cccc([N+](=O)[O-])c1)C(=O)O (mixture of isomers),
